Our source for the GFP response vs DMSO, GFP response relative to DMSO and GFP response, % of DMSO values is PubChem BioAssay.

Activity calls are given as the source filed them.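 How the source made its calls, unless noted: active means GFP response above 150% of the DMSO level; inconclusive means fewer than 70 events counted for a yeast strain; inactive means the rest.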

Test [1] in a line: hit retest on RPL19A-GFP reporter strain – cell-based, S. cerevisiae, flow cytometry, cherry picks, mother/daughter gates, confirmation (AID 2270;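 active means GFP response below 50% of the DMSO control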). The conditions noted are these: 3 h, at 10 µM, stronger effect = lower value, 100 = same GFP as DMSO wells. (In flow cytometry, cells or beads pass a laser one at a time.)
Test [2] in a line: yeast TOR pathway reporter LAP4-GFP change – cell-based, cherry picks, flow cytometry, mother/daughter gates, confirmation (AID 2271;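 active means GFP response above 150% of the DMSO control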;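 further: ratio of sample to DMSO plate mean so 100% equals DMSO level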). The conditions noted are these: S. cerevisiae LAP4-GFP strain, 3 h, at 10 µM, stronger effect = higher value, 100 means same as DMSO control. In outline:
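System: Alexa 633-stained baker's yeast GFP-fusion strain / Medium: synthetic complete (SC) yeast growth medium / Doses: compound at 10 µM, single point / Times: 3 h treatment at 30 °C with rotation / Detection: HT flow cytometry, GFP fluorescence channel / Benchmarks: DMSO-only negative wells, rapamycin 400 ng/mL positive wells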

A short description of test [3]: TOR pathway reporter MEP2-GFP, retest of hits – S. cerevisiae, flow cytometry GFP, cherry picks, confirmation (AID 2272;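 active means GFP response above 150% of the DMSO control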;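 further: ratio of well signal to plate DMSO mean so 100% equals DMSO level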). To be noted: S. cerevisiae MEP2-GFP strain, 3 h, at 10 µM, stronger effect = higher value.
A short description of test [4]: yeast AGP1-GFP fluorescence change, single-dose – cell-based, flow cytometry, S. cerevisiae, cherry picks, confirmation (AID 2273).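 Further: median GFP channel fluorescence over the whole cell population gate.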 The conditions noted are these: S. cerevisiae AGP1-GFP strain, 3 h, at 10 µM.
A short description of test [5]: TOR pathway CIT2 reporter hit retest – S. cerevisiae, GFP fusion, cherry picks, mother/daughter gates, confirmation (AID 2274). The conditions noted are these: S. cerevisiae CIT2-GFP strain, flow cytometry, 3 h, at 10 µM, stronger effect = higher value.
Where [6] appears, read: measured here: daughter cell gate.
The mark [7] stands for this setting: measured here: mother cell gate.
[8] abbreviates: measured here: daughter cell gate response.
Where [9] appears, read: measured here: mother cell gate response.

For the molecule `CCc1c(C)c2cc(Cl)c(O)c(CN(C)C)c2oc1=O`, the GFP response vs DMSO in test [1] is 95.1% (inactive); in test [1] (setting [6]) it was 95.6%; in test [1] (setting [7]) it was 94.8%; in test [3], 106% (inactive). The GFP response relative to DMSO is 95.3% (inactive) in test [2], 99% in test [2] (setting [8]) and 93.4% in test [2] (setting [9]). Further, the GFP response, % of DMSO was 93.9% (inactive) in test [4], 95.8% (inactive) in test [5], 95.8% in test [5] (setting [6]) and 94.9% in test [5] (setting [7]).
As for `CCNC(=O)/C(C#N)=C/c1c(N2CCN(Cc3ccc4c(c3)OCO4)CC2)nc2c(C)cccn2c1=O`, the GFP response vs DMSO was 101% (inactive) in test [1], 99.2% in test [1] (setting [6]), 103% in test [1] (setting [7]) and 102% (inactive) in test [3]. Further, the results for the GFP response relative to DMSO in test [2], in test [2] (setting [8]) and in test [2] (setting [9]) were 99.8% (inactive), 97.2% and 101%, respectively. The GFP response, % of DMSO in test [4] was 100% (inactive); in test [5], 104% (inactive); in test [5] (setting [6]), 101%; in test [5] (setting [7]) it was 104%.
`CC(C)c1ccc(C(=O)N/N=C/c2cccc(Cl)c2Cl)cc1`: the GFP response vs DMSO is 93.4% (inactive) in test [1], 88% in test [1] (setting [6]), 92.6% in test [1] (setting [7]) and 103% (inactive) in test [3]. Moreover, the results for the GFP response relative to DMSO in test [2], in test [2] (setting [8]) and in test [2] (setting [9]) were 112% (inactive), 110% and 116%, respectively. The GFP response, % of DMSO in test [4] was 95.7% (inactive); in test [5], 87.2% (inactive); in test [5] (setting [6]), 83%; in test [5] (setting [7]), 85.8%.
In the case of `COC(=O)/C(=C/c1c[nH]c2ccccc12)[N+](=O)[O-]`, the GFP response vs DMSO was 99.6% (inactive) in test [1], 95.1% in test [1] (setting [6]), 95.1% in test [1] (setting [7]) and 111% (inactive) in test [3]. The values for the GFP response relative to DMSO in test [2], in test [2] (setting [8]) and in test [2] (setting [9]) were 162% (active), 149% and 164%, respectively. Further, the GFP response, % of DMSO was 86.9% (inactive) in test [4], 89.8% (inactive) in test [5], 89.9% in test [5] (setting [6]) and 80.7% in test [5] (setting [7]).
Take `COc1ccc(C2CC(c3ccccc3)=NN2S(=O)(=O)c2ccc(C)cc2)c(OC)c1` (stereo not drawn): the GFP response vs DMSO was 102% (inactive) in test [1], 98.8% in test [1] (setting [6]), 100% in test [1] (setting [7]) and 103% (inactive) in test [3]. Besides, the GFP response relative to DMSO in test [2] is 102% (inactive); in test [2] (setting [8]), 99.1%; in test [2] (setting [9]), 104%. Also, the GFP response, % of DMSO in test [4] was 101% (inactive); in test [5] it was 102% (inactive); in test [5] (setting [6]) it was 99.2%; in test [5] (setting [7]), 99.3%.
Consider `CCOc1ccccc1N1CCN(C(=O)c2cccc(-c3ccc(O)cc3)c2)CC1`, for which the GFP response vs DMSO in test [1] was 97% (inactive); in test [1] (setting [6]), 96.7%; in test [1] (setting [7]) it was 97.3%; in test [3], 102% (inactive). For the same molecule, the GFP response relative to DMSO is 98.7% (inactive) in test [2], 95.6% in test [2] (setting [8]) and 102% in test [2] (setting [9]). For the same molecule, the GFP response, % of DMSO in test [4] is 92.4% (inactive); in test [5], 96.5% (inactive); in test [5] (setting [6]), 94.8%; in test [5] (setting [7]) it was 94.4%.
On to `O=C(CSc1ccc(Cl)cc1)Nc1cccc(-c2nc3ccccc3[nH]2)c1`, for which the GFP response vs DMSO is 97.8% (inactive) in test [1], 98% in test [1] (setting [6]), 97.8% in test [1] (setting [7]) and 99.5% (inactive) in test [3]. The GFP response relative to DMSO in test [2] was 101% (inactive); in test [2] (setting [8]), 97.9%; in test [2] (setting [9]), 101%. For the same molecule, the GFP response, % of DMSO is 98% (inactive) in test [4], 96.4% (inactive) in test [5], 96.4% in test [5] (setting [6]) and 95.6% in test [5] (setting [7]).
In the case of `COc1ccc(Br)cc1/C=C/C(=O)c1ccc(NC(C)=O)cc1`, the GFP response vs DMSO was 100% (inactive) in test [1], 98.4% in test [1] (setting [6]), 97.7% in test [1] (setting [7]) and 101% (inactive) in test [3]. The GFP response relative to DMSO in test [2] was 89.4% (inactive); in test [2] (setting [8]), 89.8%; in test [2] (setting [9]) it was 92.3%. Further, the GFP response, % of DMSO is 98.6% (inactive) in test [4], 98.6% (inactive) in test [5], 101% in test [5] (setting [6]) and 96% in test [5] (setting [7]).
Regarding `Cc1c(NC(=O)Nc2ccc3c(c2)OCO3)c(=O)n(-c2ccccc2)n1C`, the GFP response vs DMSO in test [1] is 99.3% (inactive); in test [1] (setting [6]), 99.1%; in test [1] (setting [7]), 99%; in test [3], 99.5% (inactive). For the same molecule, the GFP response relative to DMSO was 96.5% (inactive) in test [2], 96.5% in test [2] (setting [8]) and 93.6% in test [2] (setting [9]). Moreover, the GFP response, % of DMSO in test [4] is 96.7% (inactive); in test [5], 96.4% (inactive); in test [5] (setting [6]) it was 100%; in test [5] (setting [7]), 95.6%.
Take `Cc1nn(C(=O)c2ccco2)c(C)c1Sc1ccccc1`: the GFP response vs DMSO in test [1] is 95.6% (inactive); in test [1] (setting [6]) it was 97%; in test [1] (setting [7]), 94.4%; in test [3] it was 101% (inactive). Besides, the GFP response relative to DMSO in test [2] is 97.7% (inactive); in test [2] (setting [8]), 99%; in test [2] (setting [9]) it was 95.4%. The GFP response, % of DMSO in test [4] was 97% (inactive); in test [5], 98.6% (inactive); in test [5] (setting [6]) it was 99.3%; in test [5] (setting [7]), 98.2%.
As for `C=CCOc1ccc(/C=C2\N=C(C)OC2=O)cc1OC`, the GFP response vs DMSO is 105% (inactive) in test [1], 107% in test [1] (setting [6]), 103% in test [1] (setting [7]) and 119% (inactive) in test [3]. The GFP response relative to DMSO in test [2] was 137% (inactive); in test [2] (setting [8]) it was 136%; in test [2] (setting [9]), 136%. In addition, the GFP response, % of DMSO in test [4] was 94.5% (inactive); in test [5], 103% (inactive); in test [5] (setting [6]), 106%; in test [5] (setting [7]) it was 99.7%.
For the molecule `CCc1noc(C)c1C(=O)Nc1nc(-c2ccc(Cl)cc2Cl)c(C)s1`, the GFP response vs DMSO is 98.8% (inactive) in test [1], 99.1% in test [1] (setting [6]), 98.8% in test [1] (setting [7]) and 99.5% (inactive) in test [3]. Further, the GFP response relative to DMSO in test [2] was 98.8% (inactive); in test [2] (setting [8]) it was 99.3%; in test [2] (setting [9]), 97.5%. The GFP response, % of DMSO was 102% (inactive) in test [4], 96.4% (inactive) in test [5], 96.4% in test [5] (setting [6]) and 94.5% in test [5] (setting [7]).
Consider `O=C1c2ccsc2SCCN1Cc1cccc(Cl)c1`, for which the GFP response vs DMSO is 95.4% (inactive) in test [1], 92.6% in test [1] (setting [6]), 95.8% in test [1] (setting [7]) and 98.3% (inactive) in test [3]. For the same molecule, the GFP response relative to DMSO was 108% (inactive) in test [2], 104% in test [2] (setting [8]) and 110% in test [2] (setting [9]). Moreover, the GFP response, % of DMSO is 98.7% (inactive) in test [4], 99.7% (inactive) in test [5], 99.1% in test [5] (setting [6]) and 101% in test [5] (setting [7]).
